Measured values taken from ChEMBL document CHEMBL4513216, “Probing the Open Global Health Chemical Diversity Library for Multistage-Active Starting Points for Next-Generation Antimalarials” (ACS Infect Dis, 2020).

assay: Toxicity liver stage against HepG2, at 10uM; assay type: cell-based; parameters: test concentration 10 uM, cell line HepG2-A16-CD81EGFP; conditions: human, HepG2-A16-CD81EGFP cells; read-out: INHIBITION
How it was run: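 Uninfected HepG2-A16-CD81EGFP cells, 3 × 10^3 per well, 1536-well, plated on prespotted compound at 10 μM final, parasite-free screening media added to match infected plates; puromycin 10 μM positive, DMSO 0.5% negative; run in parallel with 48 h PbLuc assay at 37 °C, 5% CO2; viability by CellTiter-Glo luminescence, normalized to controls.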

Compound	cytotoxicity at 10 µM [%]
O=C(NCc1ccco1)N(CCCO)C1CCCc2ccccc21 (stereo not drawn)	-9.53
Cc1c(CS(C)(=O)=O)cccc1NC(=O)CC1CCCC1	-6.72
CCN(CCC(=O)OC)S(=O)(=O)c1cnc2c(c1)c(C)nn2C	-15.2
Cn1ccc(C(=O)Nc2cc(F)ccc2OCC2CCCO2)cc1=O (stereo not drawn)	-1.59
CNCC(=O)N1CCCC(c2nccnc2Oc2cccc(F)c2)C1 (stereo not drawn)	6.87
CCc1nc(CN2CCN(C(=O)c3cncnc3CC)CC2)cs1	-11.4
COc1ccc(NC(=O)c2nc3ccccc3n(C)c2=O)cc1OC	-7.36
CCC(CC)NC(=O)c1ncn2c1CN(CC)S(=O)(=O)c1ccccc1-2	-85.1
COCCN1CCCN(C(=O)NC(C)Cn2cccn2)CC1 (stereo not drawn)	-9.39
COc1cc(NCCNC(=O)c2cscc2C)cc(OC)c1	1.6
COc1cccc(CN2CC[C@H](c3nnc(-c4ccco4)o3)C2)c1	-1.34
CCS(=O)(=O)CC(=O)NC1CCc2nccn2C1 (stereo not drawn)	17.1
Cc1ncccc1NC(=O)[C@H]1C[C@@H]2CCN(Cc3ccsc3)C[C@H]2O1	-79.1
Cn1ncnc1NS(=O)(=O)c1ccc(F)cc1Cl	5.73
CCC(C)Oc1cc(C(=O)N(c2cccnc2)C(C)C)ccn1 (stereo not drawn)	8.77
CSc1nccc(N2CCC3(CCCN(Cc4ccc(F)cc4)C3)C2)n1 (stereo not drawn)	9.5
Cc1ccccc1OCCSc1nnc(CC2CCS(=O)(=O)C2)n1C (stereo not drawn)	1.27
CN(CC(F)(F)F)C(=O)CNC(=O)Cc1ccccc1O	6.31
O=C(Nc1ccc2c(c1)OC1(CCCC1)O2)c1ccc(=O)[nH]n1	0.887
O=C(CO)N1CCc2onc(Cn3cccn3)c2C1	0.436
O=C(c1ccc(N2CCOCC2)nc1)N1CCCC(n2ccnc2)C1 (stereo not drawn)	-18.2
c1cc(COC[C@@H]2CCC[C@@]23CNCCO3)ccn1	1.26

Compound	cytotoxicity at 10 µM [%]
CCc1nc(CNc2cc(Cl)ccc2OCC2CCCO2)no1 (stereo not drawn)	8.84
O=C(NC1CC1)C1CNCCN1C(=O)COc1ccc2c(c1)OCO2 (stereo not drawn)	-1.74
CCS(=O)(=O)N1CCC2(CC1)CC(COC)N(c1ncccn1)C2 (stereo not drawn)	5.57
CC(C)(CNc1ccc(S(=O)(=O)C(F)F)cc1)N1CCOCC1	26.7
CCN(CC)c1ccc(C(=O)N2CCCC(n3cncn3)C2)cn1 (stereo not drawn)	-4.78
CCn1ncc(C(=O)NCCc2nc(-c3cccnc3)n[nH]2)c1C	1.94
CNc1cc(C)nc(C2COCCN2CCc2ccc(F)cc2)n1 (stereo not drawn)	3.68
NS(=O)(=O)N1CCc2ccc(NC(=O)Cc3ccc(F)cc3)cc21	-9.06
CN(C)CC(=O)N1CCc2sc(C(=O)N3CCOCC3)cc21	-99.4
CCOCCNc1nc(C2CCCC2)nc2c1cnn2C	-11
Cc1ncsc1CN1CC[C@](C)(O)[C@@H](Oc2cccc(F)c2)C1	-14.8
Cc1cc(C(=O)N2CCc3nc(N4CCOCC4)nc(C)c3C2)c(C)o1	-110
O=C(NCC(=O)N1CCCC1)c1nn(-c2ccccc2F)cc1O	6.53
O=C(CN1CCc2c(ncn2C2CC2)C1)NC1CCN(C2CC2)CC1	-8.44
O=C(COc1ccc2cccnc2c1)N1CCN[C@H]2CS(=O)(=O)C[C@H]21	7.98
Cc1ccc(C(=O)NS(=O)(=O)c2cccc3cnccc23)c(=O)[nH]1	-8.16
COCCN(C)C[C@@H]1CN(C(=O)c2ccc(SC)cc2)C[C@@H]1CO	4.44
CN(C)c1nc2cn(C3CCSCC3)c(=O)c-2c[nH]1	8.56
Cn1cnn(Cc2c(F)cccc2Br)c1=O	4.48
N#CCCCn1cnc2c(F)cc(Br)cc2c1=O	4.29
CCNC(=O)N(C)C(c1ccccc1)c1ccccn1 (stereo not drawn)	1.52
COc1ccccc1C1(CNc2cc(C(=O)N(C)C)ccn2)CC1	-1.6

Compound	cytotoxicity at 10 µM [%]
Cc1nc2cc(C3CCN(Cc4ccccc4F)C3)nn2c(O)c1C (stereo not drawn)	5.52
Cc1ncc2c(n1)CN(CC(=O)NCCOc1ccccc1)CC2	-8.66
CC(C)N(C)Cc1cncc2c1CCN(C(=O)c1ccccc1F)C2	2.35
Cc1cc(C)n(CC2CCCN2C(=O)c2ccc3c(c2)OCCO3)n1 (stereo not drawn)	5.43
c1ccc(Cc2nnc(CN3CCCC(Cn4cncn4)C3)o2)cc1 (stereo not drawn)	-4.51
NC(=O)C1CCN(C(=O)NCc2ccccc2-n2cccn2)CC1	-11.1
Cc1cc(CNc2ccnn2CC(C)C)ccc1-n1cncn1	24
CC(C)CC(=O)NCc1cccc(OCCN(C)C2CCOCC2)c1	11.5
Cc1nn(C)c2nc(C(C)C)cc(C(=O)Nc3n[nH]c(C4CC4)n3)c12	-4.38
CC(C)O[C@H]1CN(Cc2cnc3c(-c4ccccc4)cnn3c2)C[C@@H]1O	3.45
CC(=O)NC[C@]1(O)CCN(C(=O)c2ccc3c(c2)CCC3)C[C@H]1O	1.75
CC(C)CCN1C2(CCN(C(=O)CN(C)C)C2)c2ccccc2S1(=O)=O (stereo not drawn)	-4.14
CC1=N[C@@]2(CC[C@@H]3CN(CC(C)C)C[C@@H]32)C(=O)N1CC(C)C	-79.6
CC(C)N(CC1CCCN(Cc2ccon2)C1)C(=O)OC(C)(C)C (stereo not drawn)	7.09
CN(C)C(=O)N1C[C@H]2CC[C@@H](C1)N(S(=O)(=O)c1cccnc1)C2	-6.55
Cc1nn(C)cc1C(=O)NCc1cc(N(C)C)nc2ccccc12	2.29
Cc1ccc(C#N)c(N2CC(C)(C)[C@@](C)(O)C2)n1	1.39
Cc1ccccc1C(=O)N1CCC2(CCCN2CCN(C)C)CC1	3.56
O=C(O)[C@@H]1CCN(C(=O)c2cscn2)[C@@H]1c1ccc(F)cc1	4.97
O=C(CCCc1nc2ccccc2[nH]1)N1CCCC(n2cccn2)C1 (stereo not drawn)	-0.704
Cn1cc(CN2CC(C(=O)Nc3ccccc3)C3(CCOCC3)C2)cn1 (stereo not drawn)	-1.96
CN(C)C(=O)N1CCC(C2C(=O)Nc3ccccc32)CC1 (stereo not drawn)	11.9

Compound	cytotoxicity at 10 µM [%]
CC(Cn1cccn1)NCc1csc2c1CCCC2 (stereo not drawn)	-2.86
CCCc1cc(C(=O)N2CCCN(c3cccnn3)CC2)[nH]n1	-1.16
CC(=O)N1CCN(Cc2ccc(F)cc2)CC2(CC(=O)N(C)C2)C1 (stereo not drawn)	-2.78
COc1ccc(C(C(=O)O)N(C)CCN2CCCC2)cc1F (stereo not drawn)	1.38
N[C@H]1CN(C(=O)CCc2ccccn2)C[C@@H]1c1ccccc1	-0.23
Cc1nccc(C2CN(Cc3ccc(-c4ccccc4C(=O)O)o3)C2)n1	4.28
Cc1nc2sccn2c1CNC1(c2ccccc2F)CCCC1	11.3
Cc1c(CNCC(C)Oc2cccnc2)c2ccccc2n1CC(N)=O (stereo not drawn)	-141
c1ccc2c(N3CCCCC3)cnnc2c1	-5.34
CCCc1nc(C(=O)N(C)Cc2cnn(-c3cccc(OC)c3)c2)cs1	6.39
OC1(CN2CCCC2)CCCN(Cc2c[nH]c(CC3CCCC3)n2)C1 (stereo not drawn)	-9.09
Cc1cc(C2CCCN(C(=O)COc3ccc(F)cc3F)C2)n[nH]1 (stereo not drawn)	5.93
CCN1CCN(C(=O)c2cc(NC(=O)c3ccccc3)n(C)n2)CC1	8.91
CNC(=O)c1cccc(CN2CCN(C3=NCC(C)(C)S3)CC2)c1	-2.37
CN(C)C(=O)CN1C[C@H]2CCN(C(=O)c3ccccc3)CC[C@H]2S1(=O)=O	9.1
c1ccc(-c2noc(C3CCN(CCn4cccn4)CC3)n2)cc1	2.86
CC(=O)c1cccc(NC(=O)COc2c(C)n(C)ccc2=O)c1	2.45
COc1ccc(C2=CCN(C(=O)CN(C)CC(N)=O)CC2)cc1	-9.19
c1cnnc(-c2noc(COCC3CCCO3)n2)c1 (stereo not drawn)	2.66
CNC(=O)CN1CC[C@H]2CN(C(=O)c3cccn3C)C[C@H]2C1	2.31
Cc1ccc(NC(=O)C2CSCN2C(=O)c2cccnc2)c(C)c1 (stereo not drawn)	-1.9
CN1[C@@H](CCC(=O)NCc2ccc(F)cc2)CNC(=O)[C@H]2NCC[C@H]21	7.6

Compound	cytotoxicity at 10 µM [%]
Cn1cc(C(=O)N2CC[C@@H]3[C@@H]2CCN3Cc2ccccc2)cn1	-69.8
O=C(NCCCNc1ccccn1)NCC1CCS(=O)(=O)C1 (stereo not drawn)	16
CC(C)CN1C(=O)C2(CCN(CC3CCOCC3)C2)c2ccccc21 (stereo not drawn)	-71.2
O=C1CC2(CCN(Cc3ccoc3)C2)CN1c1ccc2c(c1)OCO2 (stereo not drawn)	-6.72
CC(NS(=O)(=O)N(C)C)c1cccc(-n2cccn2)c1 (stereo not drawn)	-1.46
CC(C)c1nccn1CCC(=O)NCC(C)(O)c1ccco1 (stereo not drawn)	1.23
CC(C)S(=O)(=O)N1C[C@@H](c2ccccc2)[C@H]2[C@H]1CCCCCN2C	0.247
CN(CCc1ccccn1)C(=O)C(O)c1cc(Cl)cc(Cl)c1 (stereo not drawn)	-5.68
c1coc(CN2CCc3nnc(COc4cncnc4)n3CC2)c1	4.15
COc1cc(N2C[C@H]3CCN(CCN4CCCC4)C[C@H]3C2)ncn1	12
Cc1noc2nc(C3CCN(Cc4ccccn4)CC3)cc(C(F)F)c12	-13
c1ncn(CC2CN(Cc3ccc4c(c3)OCCO4)CCO2)n1 (stereo not drawn)	-0.282
Cc1nsc(C(=O)NCCc2ccc(F)cc2)n1	-6.92
O=C(Cn1cnc2sccc2c1=O)NCCCc1nnc2ccccn12	5.84
Cc1cc2c(N3CCC(N(C)Cc4nccs4)CC3)ncnc2s1	45
CCN(CC)Cc1cnc2n1CCN(C1CCOC1)CC2 (stereo not drawn)	-146
COCCN1CCC(CNC(=O)Nc2ccc(-c3ccccc3)cc2)C1 (stereo not drawn)	-15.2
O=C(c1ccccc1N1CCOCC1)N1CCCC(n2ccnc2)C1 (stereo not drawn)	-10.7
COc1ncccc1NC(=O)N1CCCC1c1cc(C)no1 (stereo not drawn)	-9.66
O=C(NC1CCCN(c2ccccc2Cl)C1)c1nc(=O)[nH][nH]1 (stereo not drawn)	-10.9
